ChEMBL document CHEMBL4270649 (Eur J Med Chem, 2018)
The source made the active and inactive calls. The calls are words filed in the database; no cut-off is given here.

Tests used:
[1] = target: T1, Dual specificity tyrosine-phosphorylation-regulated kinase 1B (Homo sapiens, UniProt Q9Y463); assay: Inhibition of full length recombinant human GST-tagged DYRK1B expressed in baculovirus expression system using KKISGRLSPIMTEQ-NH2 as substrate after 15 mins in presence of 15 uM [gamma32P]ATP by phosphor imaging analysis
[2] = target: T1, Dual specificity tyrosine-phosphorylation-regulated kinase 1B; conditions: 0.25 h, read-out: INH
[3] = Half life in human liver S9 fraction at 0.3 uM in presence of NADP+/UDPGA by LC-MS/MS analysis; assay type: ADME, subcellular
Outline: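 Compound was incubated with human S9 fraction and samples were taken at defined time points. Remaining parent was quantified by LC-MS/MS: ESI triple quadrupole, RP C18 column, water/acetonitrile with 0.1% TFA, 5–100% B over 7 min at 400 µL/min. Half-life was calculated from the remaining-parent data.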

[4] = target: T2, Dual specificity tyrosine-phosphorylation-regulated kinase 1A (Homo sapiens, UniProt Q13627); assay: Inhibition of recombinant human N-terminal His6-tagged DYRK1A expressed in Escherichia coli BL21(DE3) using KKISGRLSPIMTEQ-NH2 as substrate after 15 mins in presence of 15 uM [gamma32P]ATP by phosphor imaging analysis
[5] = target: T2, Dual specificity tyrosine-phosphorylation-regulated kinase 1A; assay: Inhibition of recombinant human N-terminal His6-tagged DYRK1A expressed in Escherichia coli BL21(DE3) at 1.25 uM using KKISGRLSPIMTEQ-NH2 as substrate after 15 mins in presence of 15 uM [gamma32P]ATP by phosphor imaging analysis relative to control
[6] = target: Cyclin-dependent kinase 5/CDK5 activator 1 (Homo sapiens) (UniProt Q00535+Q15078); assay: Inhibition of full length human GST/His-tagged CDK5/p25 expressed in baculovirus expression system at 1.25 uM in presence of 100 uM ATP by Z'-Lyte assay relative to control
[7] = target: Dual specificity protein kinase CLK1 (Homo sapiens, UniProt P49759); assay: Inhibition of recombinant human GST-tagged CLK1 (129 to 484 residues) expressed in Escherichia coli using GRSRSRSRSRSRSRSR as substrate after 15 mins in presence of 15 uM [gamma32P]ATP by phosphor imaging analysis
[8] = target: Dual specificity protein kinase CLK2 (Homo sapiens) (UniProt P49760); assay: Inhibition of human GST-tagged CLK2 expressed in baculovirus expression system at 1.25 uM in presence of 100 uM ATP relative to control
[9] = target: Casein kinase I isoform delta (Homo sapiens) (UniProt P48730); assay: Inhibition of CK1delta (unknown origin) at 1.25 uM in presence of 100 uM ATP relative to control
[10] = target: T3, Serine/threonine-protein kinase haspin (Homo sapiens, UniProt Q8TF76); assay: Inhibition of human GST-tagged haspin expressed in baculovirus expression system at 1.25 uM in presence of 100 uM ATP relative to control
T3 sequence (Q8TF76 whole entry): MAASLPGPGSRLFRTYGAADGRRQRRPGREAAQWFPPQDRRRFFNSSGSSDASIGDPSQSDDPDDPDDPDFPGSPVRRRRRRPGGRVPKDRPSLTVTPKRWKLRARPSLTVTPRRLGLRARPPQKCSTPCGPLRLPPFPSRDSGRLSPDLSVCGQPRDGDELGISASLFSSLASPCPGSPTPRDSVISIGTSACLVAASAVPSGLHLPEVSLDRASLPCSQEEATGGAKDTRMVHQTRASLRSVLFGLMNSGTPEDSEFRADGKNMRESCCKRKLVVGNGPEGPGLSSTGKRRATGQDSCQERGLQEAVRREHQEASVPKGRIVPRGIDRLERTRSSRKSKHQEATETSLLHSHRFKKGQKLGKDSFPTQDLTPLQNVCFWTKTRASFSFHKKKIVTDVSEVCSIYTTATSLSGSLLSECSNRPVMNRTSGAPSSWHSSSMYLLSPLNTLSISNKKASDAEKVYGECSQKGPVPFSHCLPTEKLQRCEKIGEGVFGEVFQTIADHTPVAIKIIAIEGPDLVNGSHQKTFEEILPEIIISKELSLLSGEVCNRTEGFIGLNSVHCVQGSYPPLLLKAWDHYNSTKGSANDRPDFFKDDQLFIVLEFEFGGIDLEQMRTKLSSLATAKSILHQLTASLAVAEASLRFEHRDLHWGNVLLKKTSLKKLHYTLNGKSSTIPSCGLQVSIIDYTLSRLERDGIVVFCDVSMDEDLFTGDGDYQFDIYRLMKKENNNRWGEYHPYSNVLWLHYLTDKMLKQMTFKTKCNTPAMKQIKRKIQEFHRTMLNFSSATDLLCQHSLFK

[11] = target: T3, Serine/threonine-protein kinase haspin; assay: Inhibition of human GST-tagged haspin expressed in baculovirus expression system in presence of 100 uM ATP
[12] = target: Homeodomain-interacting protein kinase 1 (Homo sapiens) (UniProt Q86Z02); assay: Inhibition of human GST-tagged HIPK1 expressed in baculovirus expression system at 1.25 uM in presence of 100 uM ATP relative to control
[13] = target: Myosin light chain kinase 2, skeletal/cardiac muscle (Homo sapiens) (UniProt Q9H1R3); assay: Inhibition of human full length GST-tagged MLCK2 expressed in baculovirus expression system at 1.25 uM in presence of 100 uM ATP relative to control
[14] = target: BDNF/NT-3 growth factors receptor (Homo sapiens) (UniProt Q16620); assay: Inhibition of human His-tagged TRK-B expressed in baculovirus expression system at 1.25 uM in presence of 100 uM ATP relative to control
[15] = target: Serine/threonine-protein kinase pim-1 (Homo sapiens) (UniProt P11309); assay: Inhibition of full length human His-tagged PIM1 expressed in baculovirus expression system at 1.25 uM in presence of 100 uM ATP relative to control
[16] = target: SRSF protein kinase 1 (Homo sapiens) (UniProt Q96SB4); assay: Inhibition of full length human His-tagged SRPK1 expressed in baculovirus expression system at 1.25 uM in presence of 100 uM ATP relative to control
[17] = target: T4, Serine/threonine-protein kinase 17A (Homo sapiens) (UniProt Q9UEE5); assay: Inhibition of full length human GST-tagged STK17A expressed in baculovirus expression system at 1.25 uM in presence of 100 uM ATP relative to control
T4 sequence (whole entry): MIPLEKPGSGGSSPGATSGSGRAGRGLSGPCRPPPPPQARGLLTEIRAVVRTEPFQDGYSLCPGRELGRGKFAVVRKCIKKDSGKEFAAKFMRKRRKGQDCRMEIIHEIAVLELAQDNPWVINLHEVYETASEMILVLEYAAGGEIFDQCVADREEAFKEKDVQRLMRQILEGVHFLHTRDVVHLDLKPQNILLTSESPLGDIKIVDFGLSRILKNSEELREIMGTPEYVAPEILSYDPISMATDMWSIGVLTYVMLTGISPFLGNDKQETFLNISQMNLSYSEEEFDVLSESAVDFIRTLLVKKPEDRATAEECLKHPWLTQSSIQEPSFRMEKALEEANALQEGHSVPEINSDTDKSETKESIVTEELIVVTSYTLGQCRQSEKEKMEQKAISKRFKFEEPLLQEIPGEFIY

[18] = target: T2, Dual specificity tyrosine-phosphorylation-regulated kinase 1A; assay: Inhibition of DYRK1A in human HeLa cells harboring GFP-SF3b1-NT assessed as reduction in SF3b1 phosphorylation at T343 residue after 18 hrs by Western blot analysis; assay type: cell-based
[19] = Cytotoxicity against human HeLa cells assessed as cell viability at 1 uM after 3 days by XTT assay relative to control; assay type: cell-based; conditions: read-out: Activity
[20] = Cytotoxicity against human HeLa cells assessed as cell viability at 3 uM after 3 days by XTT assay relative to control; assay type: cell-based; conditions: read-out: Activity
[21] = Cytotoxicity against human HeLa cells assessed as cell viability at 10 uM after 3 days by XTT assay relative to control; assay type: cell-based; conditions: read-out: Activity

T1 sequence (Q9Y463 whole entry): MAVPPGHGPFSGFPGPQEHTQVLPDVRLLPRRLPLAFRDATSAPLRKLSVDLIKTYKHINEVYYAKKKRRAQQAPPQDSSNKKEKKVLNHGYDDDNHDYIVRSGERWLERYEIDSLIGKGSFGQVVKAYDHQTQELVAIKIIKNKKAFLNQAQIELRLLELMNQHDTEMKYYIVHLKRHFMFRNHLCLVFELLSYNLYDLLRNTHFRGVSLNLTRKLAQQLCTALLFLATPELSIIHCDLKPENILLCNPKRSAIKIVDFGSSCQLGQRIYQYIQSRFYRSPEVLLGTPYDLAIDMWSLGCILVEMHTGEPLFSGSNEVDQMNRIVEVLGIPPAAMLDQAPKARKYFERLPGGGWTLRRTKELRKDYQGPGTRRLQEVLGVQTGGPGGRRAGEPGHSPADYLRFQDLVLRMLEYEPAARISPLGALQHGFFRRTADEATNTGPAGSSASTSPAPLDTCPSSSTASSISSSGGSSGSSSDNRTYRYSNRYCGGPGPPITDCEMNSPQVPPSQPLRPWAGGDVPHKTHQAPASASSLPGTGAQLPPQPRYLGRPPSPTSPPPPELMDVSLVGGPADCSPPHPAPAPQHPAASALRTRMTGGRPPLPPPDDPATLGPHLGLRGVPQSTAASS
Sequence of Serine/threonine-protein kinase pim-1 (Homo sapiens) (P11309 whole entry, looked up): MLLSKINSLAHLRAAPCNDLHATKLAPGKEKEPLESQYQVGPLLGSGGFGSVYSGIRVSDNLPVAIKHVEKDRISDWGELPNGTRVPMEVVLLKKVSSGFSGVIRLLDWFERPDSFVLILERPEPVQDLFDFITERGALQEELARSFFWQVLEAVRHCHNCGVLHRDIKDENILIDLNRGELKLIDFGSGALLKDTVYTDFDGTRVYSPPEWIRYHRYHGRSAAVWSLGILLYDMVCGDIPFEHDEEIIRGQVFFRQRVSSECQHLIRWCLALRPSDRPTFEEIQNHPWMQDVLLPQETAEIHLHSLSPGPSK
Sequence of BDNF/NT-3 growth factors receptor (Homo sapiens) (Q16620 32-822 limits assumed): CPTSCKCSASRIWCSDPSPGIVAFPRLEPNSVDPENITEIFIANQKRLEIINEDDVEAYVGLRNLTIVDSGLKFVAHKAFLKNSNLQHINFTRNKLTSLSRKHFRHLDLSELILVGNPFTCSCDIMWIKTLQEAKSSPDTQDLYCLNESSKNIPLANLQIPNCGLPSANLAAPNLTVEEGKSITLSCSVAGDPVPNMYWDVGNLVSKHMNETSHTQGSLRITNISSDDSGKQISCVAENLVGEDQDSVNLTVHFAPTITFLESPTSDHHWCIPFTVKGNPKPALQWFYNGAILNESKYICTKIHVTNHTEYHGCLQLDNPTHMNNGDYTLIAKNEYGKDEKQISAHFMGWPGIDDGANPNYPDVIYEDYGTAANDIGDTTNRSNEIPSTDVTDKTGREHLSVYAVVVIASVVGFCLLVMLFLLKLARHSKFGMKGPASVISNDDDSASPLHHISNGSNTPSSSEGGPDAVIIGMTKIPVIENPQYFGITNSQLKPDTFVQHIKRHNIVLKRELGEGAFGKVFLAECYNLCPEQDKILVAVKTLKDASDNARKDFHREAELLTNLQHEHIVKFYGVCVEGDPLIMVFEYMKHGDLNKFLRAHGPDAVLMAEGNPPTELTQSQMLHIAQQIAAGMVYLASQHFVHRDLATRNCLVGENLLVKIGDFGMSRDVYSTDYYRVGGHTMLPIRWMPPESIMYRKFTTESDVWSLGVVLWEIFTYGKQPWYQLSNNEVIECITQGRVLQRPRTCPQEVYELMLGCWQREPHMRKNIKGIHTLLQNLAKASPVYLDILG
Sequence of Dual specificity protein kinase CLK1 (P49759 whole entry, the tested form may be a part): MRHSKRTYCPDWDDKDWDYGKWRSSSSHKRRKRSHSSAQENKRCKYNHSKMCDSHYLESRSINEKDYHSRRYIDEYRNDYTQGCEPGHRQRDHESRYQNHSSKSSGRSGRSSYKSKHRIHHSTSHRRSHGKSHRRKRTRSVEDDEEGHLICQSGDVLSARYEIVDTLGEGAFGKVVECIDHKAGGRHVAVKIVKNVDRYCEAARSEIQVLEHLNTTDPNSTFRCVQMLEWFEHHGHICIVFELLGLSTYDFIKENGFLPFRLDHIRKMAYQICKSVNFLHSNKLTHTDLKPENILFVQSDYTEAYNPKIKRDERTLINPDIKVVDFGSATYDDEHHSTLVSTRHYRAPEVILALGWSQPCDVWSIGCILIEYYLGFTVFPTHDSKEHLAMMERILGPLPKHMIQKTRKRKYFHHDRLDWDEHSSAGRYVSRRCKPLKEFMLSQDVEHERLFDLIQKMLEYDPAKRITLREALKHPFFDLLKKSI
Sequence of Dual specificity protein kinase CLK2 (Homo sapiens) (P49760 whole entry, looked up, canonical isoform): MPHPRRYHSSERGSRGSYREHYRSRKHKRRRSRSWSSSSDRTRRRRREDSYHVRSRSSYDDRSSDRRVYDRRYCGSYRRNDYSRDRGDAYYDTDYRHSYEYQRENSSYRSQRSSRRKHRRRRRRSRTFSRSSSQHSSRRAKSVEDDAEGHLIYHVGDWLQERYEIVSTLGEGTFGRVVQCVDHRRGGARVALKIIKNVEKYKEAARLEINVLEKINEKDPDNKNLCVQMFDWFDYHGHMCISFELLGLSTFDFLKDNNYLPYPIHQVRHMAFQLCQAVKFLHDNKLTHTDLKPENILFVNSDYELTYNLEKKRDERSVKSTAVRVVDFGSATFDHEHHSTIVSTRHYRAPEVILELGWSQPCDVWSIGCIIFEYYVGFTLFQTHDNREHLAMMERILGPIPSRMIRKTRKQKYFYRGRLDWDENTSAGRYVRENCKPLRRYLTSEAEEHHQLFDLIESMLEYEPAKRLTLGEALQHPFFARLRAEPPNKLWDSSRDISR
Sequence of Myosin light chain kinase 2, skeletal/cardiac muscle (Homo sapiens) (Q9H1R3 whole entry): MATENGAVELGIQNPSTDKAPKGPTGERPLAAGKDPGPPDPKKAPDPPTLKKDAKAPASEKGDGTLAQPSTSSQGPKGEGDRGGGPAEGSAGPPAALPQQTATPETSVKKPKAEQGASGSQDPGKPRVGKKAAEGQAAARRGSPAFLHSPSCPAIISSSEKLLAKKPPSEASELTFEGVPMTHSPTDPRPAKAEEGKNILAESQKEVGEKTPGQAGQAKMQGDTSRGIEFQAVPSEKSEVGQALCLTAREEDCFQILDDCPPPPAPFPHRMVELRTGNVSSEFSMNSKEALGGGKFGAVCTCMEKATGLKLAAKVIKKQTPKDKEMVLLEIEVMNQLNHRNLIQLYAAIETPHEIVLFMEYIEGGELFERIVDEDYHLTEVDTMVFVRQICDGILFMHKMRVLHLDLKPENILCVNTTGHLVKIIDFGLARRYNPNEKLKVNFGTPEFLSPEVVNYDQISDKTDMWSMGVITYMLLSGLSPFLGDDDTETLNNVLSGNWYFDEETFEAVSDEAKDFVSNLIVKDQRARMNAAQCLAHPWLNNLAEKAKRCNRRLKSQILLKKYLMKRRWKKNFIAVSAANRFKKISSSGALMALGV
Sequence of SRSF protein kinase 1 (Homo sapiens) (Q96SB4 whole entry): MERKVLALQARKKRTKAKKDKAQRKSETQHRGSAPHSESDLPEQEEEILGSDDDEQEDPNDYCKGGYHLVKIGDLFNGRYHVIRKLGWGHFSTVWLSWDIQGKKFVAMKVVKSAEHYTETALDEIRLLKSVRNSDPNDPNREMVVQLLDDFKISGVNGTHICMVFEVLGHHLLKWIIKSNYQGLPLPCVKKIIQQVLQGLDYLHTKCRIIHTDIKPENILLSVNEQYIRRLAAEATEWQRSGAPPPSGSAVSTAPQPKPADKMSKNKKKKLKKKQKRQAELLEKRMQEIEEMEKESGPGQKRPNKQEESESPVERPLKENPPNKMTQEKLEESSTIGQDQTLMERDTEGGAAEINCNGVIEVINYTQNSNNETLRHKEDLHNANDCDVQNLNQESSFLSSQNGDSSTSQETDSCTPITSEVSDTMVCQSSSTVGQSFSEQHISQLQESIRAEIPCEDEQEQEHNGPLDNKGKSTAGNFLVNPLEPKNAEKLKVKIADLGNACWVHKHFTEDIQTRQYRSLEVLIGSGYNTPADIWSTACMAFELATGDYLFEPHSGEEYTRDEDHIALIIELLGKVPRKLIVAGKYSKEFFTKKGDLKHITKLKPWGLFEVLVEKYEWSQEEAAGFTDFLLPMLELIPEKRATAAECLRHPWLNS
Sequence of Casein kinase I isoform delta (Homo sapiens) (P48730 whole entry, looked up, canonical isoform): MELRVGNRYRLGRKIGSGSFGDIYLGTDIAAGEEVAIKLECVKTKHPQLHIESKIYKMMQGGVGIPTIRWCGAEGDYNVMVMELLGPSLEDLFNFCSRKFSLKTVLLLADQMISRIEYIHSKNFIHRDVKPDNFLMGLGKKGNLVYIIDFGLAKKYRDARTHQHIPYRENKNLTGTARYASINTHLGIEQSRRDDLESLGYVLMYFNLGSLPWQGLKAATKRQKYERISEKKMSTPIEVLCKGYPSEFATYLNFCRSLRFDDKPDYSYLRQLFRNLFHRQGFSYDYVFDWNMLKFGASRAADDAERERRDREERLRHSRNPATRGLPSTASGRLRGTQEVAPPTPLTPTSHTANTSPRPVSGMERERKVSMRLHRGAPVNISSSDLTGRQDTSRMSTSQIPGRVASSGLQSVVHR
Sequence of Cyclin-dependent kinase 5/CDK5 activator 1 (Homo sapiens) (Q00535 whole entry, the tested form may be a part): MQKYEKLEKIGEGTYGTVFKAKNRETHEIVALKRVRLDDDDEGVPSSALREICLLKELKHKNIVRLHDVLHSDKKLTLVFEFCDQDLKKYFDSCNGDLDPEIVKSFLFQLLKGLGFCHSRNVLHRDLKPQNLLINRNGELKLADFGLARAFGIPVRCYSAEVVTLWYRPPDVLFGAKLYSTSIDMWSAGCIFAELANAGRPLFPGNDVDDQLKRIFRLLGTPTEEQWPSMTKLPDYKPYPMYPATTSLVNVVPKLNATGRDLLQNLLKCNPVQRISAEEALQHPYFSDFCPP
Sequence of Cyclin-dependent kinase 5/CDK5 activator 1 (Homo sapiens) (Q15078 99-307 partner limits assumed): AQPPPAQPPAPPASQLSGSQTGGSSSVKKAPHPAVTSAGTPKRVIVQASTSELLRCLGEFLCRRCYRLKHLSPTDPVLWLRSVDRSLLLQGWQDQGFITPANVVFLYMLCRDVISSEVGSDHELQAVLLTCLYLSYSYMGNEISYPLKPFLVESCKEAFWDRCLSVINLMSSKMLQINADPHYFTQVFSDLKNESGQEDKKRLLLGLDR

| Compound | IC50 [1] [µM] | inhibition at 0.25 µM [2] [%] | also measured |
| --- | --- | --- | --- |
| O=C(Nc1cncc(-c2cc(-c3cccnc3)cs2)c1)C1CCC1 | 0.219 | 81 |  |
| CC(C)n1cc(-c2csc(-c3cncc(NC(=O)C4CC4)c3)c2)cn1 |  | 0.7 |  |
| CS(=O)(=O)Nc1cncc(-c2cc(-c3cccnc3)cs2)c1 |  | 23.5 |  |
| O=C(Nc1cncc(-c2cccs2)c1)C1CC1 |  | 0 |  |
| O=C(Nc1cncc(-c2cc(-c3cccnc3)cs2)c1)C1CC1 | 0.0729 | 40 | IC50 [4]: 0.0032 µM; inhibition [5]: 89%; inhibition [6]: 1%; IC50 [7]: 0.27 µM; inhibition [8]: 21%; inhibition [9]: 4%; inhibition at 1.25 µM [10]: 72%; IC50 [11]: 0.0763 µM; inhibition [12]: 1%; inhibition [13]: 12.1%; inhibition [14]: 8%; inhibition [15]: inactive; inhibition [16]: 2%; inhibition [17]: 51.3%; IC50 [18]: 0.043 µM; inhibition [18]: Dose-dependent effect; viability at 72 h, 1 µM [19]: 99%; viability at 72 h, 3 µM [20]: 102%; viability at 72 h, 10 µM [21]: 98%; half-life at 0.3 µM [3]: 2.4 h |
| CCCn1cc(-c2csc(-c3cncc(NC(=O)C4CC4)c3)c2)cn1 | 0.0988 | 65.7 |  |
| O=C(Cc1nnn[nH]1)Nc1cncc(-c2cc(-c3cccnc3)cs2)c1 |  | 38.5 |  |
| O=C(Nc1cncc(-c2cc(-c3cccnc3)cs2)c1)C1CCCCC1 |  | 51 |  |
| CCC(=O)Nc1cncc(-c2cc(-c3cccnc3)cs2)c1 |  | 49.3 |  |
| CN[C@@H]1C[C@H]2O[C@@](C)([C@@H]1OC)n1c3ccccc3c3c4c(c5c6ccccc6n2c5c31)C(=O)NC4 [STAUROSPORINE] |  |  | viability at 72 h, 1 µM [19]: 33% |
| O=C(CN1CCCCC1)Nc1cncc(-c2cc(-c3cccnc3)cs2)c1 |  | 51.8 |  |

Continued, in another order:

| IC50 [1] [µM] | inhibition at 0.25 µM [2] [%] | Compound | also measured |
| --- | --- | --- | --- |
|  | 57 | CCn1cc(-c2csc(-c3cncc(NC(=O)C4CC4)c3)c2)cn1 |  |
|  | 34.9 | CC(C)(C)OC(=O)N1CCC(C(=O)Nc2cncc(-c3cc(-c4cccnc4)cs3)c2)C1 (stereo not given) |  |
| 0.0671 | 78.6 | Cn1cc(-c2csc(-c3cncc(NC(=O)C4CC4)c3)c2)cn1 |  |
|  | 14.6 | CCN(C(=O)C1CC1)c1cncc(-c2cc(-c3cccnc3)cs2)c1 |  |
|  | 13.9 | O=C(CN1CCOCC1)Nc1cncc(-c2cc(-c3cccnc3)cs2)c1 |  |
| 0.138 | 58.1 | O=C(Nc1cncc(-c2cc(-c3cn[nH]c3)cs2)c1)C1CC1 | half-life at 0.3 µM [3]: 2.45 h |
| 0.132 | 62.7 | O=C(Nc1cncc(-c2cc(-c3cccnc3)cs2)c1)C1CCNC1 (stereo not given) |  |
|  | 0.9 | CN(C(=O)C1CC1)c1cncc(-c2cc(-c3cccnc3)cs2)c1 |  |
|  | 40.3 | CC(=O)Nc1cncc(-c2cc(-c3cccnc3)cs2)c1 | viability at 72 h, 1 µM [19]: 98%; viability at 72 h, 3 µM [20]: 95%; viability at 72 h, 10 µM [21]: 83% |
